Test results from ChEMBL document CHEMBL3244208, “Quantitative structure-activity relationships for 5-substituted 8-hydroxyquinolines as inhibitors of dental plaque” (J Med Chem, 1977).

Assays:
[1] = Ionization constant, pKa of quinoline nitrogen group of the compound at 1 mM by potentiometric analysis; assay type: physicochemical
Summary of the method: (§1)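 Potentiometric titration of 10⁻³ M test solutions in ethanol (95%)–water mixtures of varying proportion, 100 ml per titration, at 25 ± 0.1 °C under nitrogen with stirring. Titrant added in 0.25-ml aliquots, with stirring and gas stopped for each pH reading. Acidic function titrated with 0.02 N KOH, basic function with 0.02 N HCl. Boiled distilled, deionized water used for dilutions.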

[2] = 1-Octanol-water partition coefficient, log P of the compound by spectrophotometer analysis; assay type: physicochemical
Summary of the method: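 Shake-flask partition between 1-octanol and water. Phase-volume ratio and sample amount set so that test-layer absorbance after partitioning fell between 0.2 and 0.9 in a 1-cm cell. The solute was measured by UV spectrophotometry in one layer only, and the other layer was obtained by difference. P = C_octanol/C_water. At least triplicate runs with different sample amounts, log P averaged.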

[3] = 1-Octanol-water partition coefficient, log P of the compound by spectrophotometer analysis corrected for ionization; assay type: physicochemical
Summary of the method: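 Octanol-water log P was measured by the shake-flask method: UV-spectrophotometric assay of one phase, the other by difference, at least triplicate runs with different sample amounts, averaged. The measured log P was then corrected for ionization.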

[4] = Ionization constant, pKa of 8-hydroxyl group of the compound at 1 mM by potentiometric analysis; assay type: physicochemical; summary of the method: as §1
[5] = Ionization constant, pKa of substituent at 5th position of the compound at 1 mM by potentiometric analysis; assay type: physicochemical; summary of the method: as §1
[6] = test system: Streptococcus mutans; assay: Antibacterial activity against Streptococcus mutans No.6715 assessed as inhibition of bacterial growth after 24 to 48 hrs by spectrophotometric analysis; assay type: functional; details: for MIC: Streptococcus mutans, No.6715
Summary of the method: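 S. mutans No. 6715, pure plaque-forming strain; media inoculated with 0.20 ml of a 24-h culture. Incubated anaerobically at 37 °C. Growth was read spectrophotometrically (% T) at 24 and 48 h. Dilution series run in sets of five tubes. MIC (molar) was taken as the lowest drug level whose tubes read above 60% T at 24 h.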

SMILES	pKa at 1000 µM [1]	logP [2]	logP [3]	pKa at 1000 µM [4]	pKa at 1000 µM [5]	log(1/MIC) [6]	MIC [6] [µM]
OCc1ccc(O)c2ncccc12	4.93	1	1	9.53	–	–	–
O=Cc1ccc(O)c2ncccc12	4.42	–	2.07	7.01	–	–	–
Oc1ccc(I)c2cccnc12	4.43	–	3.29	8.31	–	–	–
CC(=O)c1ccc(O)c2ncccc12	4.07	–	1.96	7.62	–	–	–
COc1ccc(O)c2ncccc12	4.84	2.1	2.1	9.96	–	–	–
CN(C)Cc1ccc(O)c2ncccc12	4.47	1.06	2.37	9.46	8.66	–	–
CCN(CC)Cc1ccc(O)c2ncccc12	4.48	1.41	4.41	9.19	9.32	–	–
N#CCc1ccc(O)c2ncccc12	4.3	–	1.82	9.25	–	–	–
COC(=O)Cc1ccc(O)c2ncccc12	4.72	–	–	9.46	–	–	–
CCOC(=O)Cc1ccc(O)c2ncccc12	4.72	–	2.27	9.4	–	–	–
Cl.Oc1cccc2cccnc12	–	–	–	–	–	-0.301	2
Cl.Oc1ccc(Cl)c2cccnc12	–	–	–	–	–	-0.301	2
Cl.O=[N+]([O-])c1ccc(O)c2ncccc12	–	–	–	–	–	-1.903	80
CC(=O)c1ccc(O)c2ncccc12.Cl	–	–	–	–	–	-0.602	4
Cc1ccc(O)c2ncccc12.Cl	–	–	–	–	–	-1.301	20
COc1ccc(O)c2ncccc12.Cl	–	–	–	–	–	-1.602	40
CN(C)Cc1ccc(O)c2ncccc12.Cl	–	–	–	–	–	-1.602	40
CCN(CC)Cc1ccc(O)c2ncccc12.Cl	–	–	–	–	–	-1.602	40
Cl.OCc1ccc(O)c2ncccc12	–	–	–	–	–	-2	100
Cl.N#CCc1ccc(O)c2ncccc12	–	–	–	–	–	-1.778	60
COC(=O)Cc1ccc(O)c2ncccc12.Cl	–	–	–	–	–	-2.903	800
CCOC(=O)Cc1ccc(O)c2ncccc12.Cl	–	–	–	–	–	-2.903	800
Cl.Oc1ccc(I)c2cccnc12	–	–	–	–	–	-0.602	4
Cl.O=Cc1ccc(O)c2ncccc12	–	–	–	–	–	-0.778	6
Oc1ccc(Cl)c2cccnc12 [CLOXYQUIN]	3.8	2.91	2.94	8.7	–	–	–
O=[N+]([O-])c1ccc(O)c2ncccc12 [NITROXOLINE]	3.68	-1.17	0.11	5.97	–	–	–
Oc1cccc2cccnc12 [OXYQUINOLINE]	5.14	–	1.95	9.64	–	–	–
Cc1ccc(O)c2ncccc12 [TILIQUINOL]	5.25	2.38	2.38	9.92	–	–	–
